High-throughput results deposited in PubChem by Sanford-Burnham Center for Chemical Genomics.
Rows were chosen to be rich in hits. Some 1.6% of all compounds tested hit in one or more screens of this group.
FLuc stim CS – affects firefly luciferase, flagging false hits in luciferase stimulation screens; P08659; ATPlite luciferase biochemical, luminescence, 10 min; 0 = ATP-free wells, 1 = DMSO control; activation factor at 10 µM; 200,000 tested, under 10 active; AID 1027;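 active = luciferase activation factor, scaled between plate controls, of at least 2 with compound at 10 µM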
Target sequence (P08659 whole entry, looked up): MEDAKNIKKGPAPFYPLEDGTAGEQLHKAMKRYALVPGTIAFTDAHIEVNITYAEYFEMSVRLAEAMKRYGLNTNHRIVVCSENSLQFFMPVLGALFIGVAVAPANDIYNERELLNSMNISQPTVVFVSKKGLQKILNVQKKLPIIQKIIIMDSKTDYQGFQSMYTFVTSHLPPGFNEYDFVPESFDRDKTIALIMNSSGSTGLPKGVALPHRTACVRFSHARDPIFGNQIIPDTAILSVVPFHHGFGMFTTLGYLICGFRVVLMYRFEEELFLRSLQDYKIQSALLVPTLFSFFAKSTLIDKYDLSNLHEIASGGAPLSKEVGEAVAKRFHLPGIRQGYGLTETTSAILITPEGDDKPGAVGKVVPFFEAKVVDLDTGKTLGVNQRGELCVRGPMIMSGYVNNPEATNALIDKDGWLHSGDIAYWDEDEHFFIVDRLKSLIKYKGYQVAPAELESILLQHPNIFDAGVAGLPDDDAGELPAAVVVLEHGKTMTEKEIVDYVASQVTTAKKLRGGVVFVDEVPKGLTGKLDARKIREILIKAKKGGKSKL
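Material: luciferase plus luciferin reagent, cell-free. Medium: PBS buffer for ATP. Also added: ATP substrate, dispensed from a 10.24 µM working solution in PBS. Doses: test compounds dosed from 2 mM stocks in 100% DMSO. Incubation: 10 min post-reagent at room temperature. Technique: light output (luminescence). Read-out basis: luminescence gain marking luciferase activators.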
TRAIL sens C8 – sensitizes caspase-8 expressing cells to TRAIL; NB7+C8 cells + TRAIL, ATPlite viability luminescence; inhibition (viability loss, TRAIL sensitization), % at 10 µM; 360,000 compounds, 1% hits;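 active = compounds causing at least 50% loss of cell viability in the single-dose screen, relative to plate controls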
FLuc inh counter – counter-screen for luciferase assay inhibitors: firefly luciferase inhibition; inhibition, % at 10 µM; 200,000 compounds, 1.5% hits; ATPLite firefly luciferase biochemical luminescence, 10 min;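 active = inhibition above about 50% when tested at 10 µM, limit read from the data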
PPC-1+TRAIL kill – compounds killing PPC-1 cancer cells with TRAIL present (potentiator screen, no TRAIL-free arm); 220,000 compounds, 0.41% hits; PPC-1 cells + TRAIL, ATPLite viability luminescence; cell killing (% activity), % at 4 µM or 5 µM;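 active = cell killing above 50% in the first pass at 4 µM, then a duplicate retest at 5 µM averaging 50% or more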
Large screens that a line does not name were inactive.

Cc1cc(C)c2sc(N(CCCN(C)C)C(=O)c3ccc(S(=O)(=O)N4CCc5ccccc5C4)cc3)nc2c1	TRAIL sens C8 92 (no result: FLuc stim CS, FLuc inh counter, PPC-1+TRAIL kill)
Nc1ncnc2c(C3OC(CO)C(O)C3O)c[nH]c12 (configuration not stated)	TRAIL sens C8 87.7 (no result: FLuc stim CS, FLuc inh counter, PPC-1+TRAIL kill)
CN(C)CCCNc1ncnc2c1cnn2-c1ccccc1	none
Cc1cccc(/C(N)=N/OC(=O)COc2ccccc2Cl)c1	none
O=C(NNc1c([N+](=O)[O-])cc(C(F)(F)F)cc1[N+](=O)[O-])c1ccco1	none (no result: FLuc stim CS, FLuc inh counter, PPC-1+TRAIL kill)
O=C(Nc1ccc2nc3n(c(=O)c2c1)CCCCC3)c1c(F)ccc([N+](=O)[O-])c1F	TRAIL sens C8 68.2 (no result: FLuc stim CS, FLuc inh counter, PPC-1+TRAIL kill)
CC(C)C(=O)Nc1ccc2c(c1)C(=O)NC2=O	none
C[C@H]1CN=C(N(C)C)N1CCC1CCCCC1	none (no result: FLuc stim CS, FLuc inh counter, PPC-1+TRAIL kill)
Cc1cccc(C(=O)NC(C(=O)Nc2cccc(S(=O)(=O)N3CCCC3)c2)C(C)C)c1 (configuration not stated)	none (no result: FLuc stim CS, FLuc inh counter, PPC-1+TRAIL kill)
O=C(COC(=O)c1cccs1)c1ccccc1	FLuc inh counter 66
CCc1ccc(Nc2n[n+](-c3ccccc3)c(-c3ccc(N(CC)CC)cc3)s2)cc1	TRAIL sens C8 53 (no result: FLuc stim CS, FLuc inh counter, PPC-1+TRAIL kill)
Cc1ccc(C(=O)C(C)OC(=O)c2ccccc2[N+](=O)[O-])cc1 (configuration not stated)	FLuc inh counter 65.4
FC(F)(F)c1ccc(-c2nc3ccccc3s2)cc1	none (no result: FLuc stim CS, FLuc inh counter, PPC-1+TRAIL kill)
CC(C)(C)OC(=O)N1CCC(C(=O)Nc2cccc(C(=O)NCc3ccccc3)c2)CC1	none (no result: FLuc stim CS, FLuc inh counter, PPC-1+TRAIL kill)
O=C(/C=C/c1ccc([N+](=O)[O-])cc1)Nc1cccc(S(=O)(=O)NC2=NCCCCC2)c1	none (no result: FLuc stim CS, FLuc inh counter, PPC-1+TRAIL kill)
CC(=O)Nc1ccc2nc(-c3ccccc3)cn2c1	TRAIL sens C8 54.3, FLuc inh counter 70.0
Cc1ccn2cc(-c3cccc(NC(=O)CCC(=O)O)c3)nc2c1	TRAIL sens C8 58.8 (no result: FLuc stim CS, FLuc inh counter, PPC-1+TRAIL kill)
O=C(Nc1cccc([N+](=O)[O-])c1)c1ccncc1	none
O=C(Nc1ccc(N2CCCCC2)c(Cl)c1)c1ncn[nH]1	FLuc inh counter 57
Brc1ccccc1-n1nnc(-c2nccs2)n1	FLuc inh counter 51
CCc1ccc(C(=O)COC(=O)c2cccnc2Cl)cc1	FLuc inh counter 91
CC(=O)Nc1ccc(C(=O)COC(=O)c2cccs2)c(F)c1	none (no result: FLuc stim CS, FLuc inh counter, PPC-1+TRAIL kill)
Cc1ccc(C)c(C(=O)NC(C)c2ccc(-n3ccnc3)cc2)c1 (configuration not stated)	none (no result: FLuc stim CS, FLuc inh counter, PPC-1+TRAIL kill)
CC(=O)Nc1cc(-c2cccc(C(=O)NCCN(C)C)c2)cn2c(-c3cccc(C(F)(F)F)c3)cnc12	TRAIL sens C8 65 (no result: FLuc stim CS, FLuc inh counter, PPC-1+TRAIL kill)
O=C(/C=C/c1ccccc1)NC(=S)NNC(=O)Cc1cccs1	none
COc1ccc(/C=C/c2nc3ccccc3c(=O)o2)cc1	TRAIL sens C8 75 (no result: FLuc stim CS, FLuc inh counter, PPC-1+TRAIL kill)
O=C(N/N=C/c1cccc(F)c1)c1ccc(Cl)cc1	FLuc inh counter 58
CC(OC(=O)CN1C(=O)NC2(CCCC2)C1=O)C(=O)Nc1cccc(Cl)c1 (configuration not stated)	none (no result: FLuc stim CS, FLuc inh counter, PPC-1+TRAIL kill)
Cc1ccc(/C(N)=N/OC(=O)c2ccc(C)cc2Cl)cc1	TRAIL sens C8 71, FLuc inh counter 73, PPC-1+TRAIL kill 62
O=c1c(-c2ccc3c(c2)OCCO3)coc2cc(OC3OC(CO)C(O)C(O)C3O)ccc12 (configuration not stated)	TRAIL sens C8 54.4 (no result: FLuc stim CS, FLuc inh counter)
O=C(O)CSC1CC(=O)N(c2ccc(Br)cc2)C1=O (configuration not stated)	none (no result: FLuc stim CS, FLuc inh counter, PPC-1+TRAIL kill)
O=C(NC(=S)Nc1ccc(Br)cn1)c1cccs1	TRAIL sens C8 65.3, FLuc inh counter 71.6
Cc1ccc(S(=O)(=O)Nc2ccc(NC(=O)Nc3cccc(C(F)(F)F)c3)cc2)cc1	none
O=C(O)c1cccc(CN2C(=O)SC(Nc3cccc4ccccc34)C2=O)c1 (configuration not stated)	FLuc inh counter 58
Cc1noc(C)c1COc1ccc(C(=O)OCC(=O)Nc2ccc(C(=O)N(C)C)cc2)cc1	none (no result: FLuc stim CS, FLuc inh counter, PPC-1+TRAIL kill)
CCc1ccc(Nc2nnc(SCC(=O)Nc3cccc(S(=O)(=O)NC4=NCCCCC4)c3)s2)cc1	TRAIL sens C8 64, FLuc inh counter 82, PPC-1+TRAIL kill 51
O=C(N/N=C/c1cccc(NC(=O)c2ccc(Cl)cc2)c1)c1ccc(O)cc1	TRAIL sens C8 61 (no result: FLuc stim CS, FLuc inh counter)
COc1ccc(/C=N/N2C(=O)c3ccccc3C2=O)cc1	FLuc inh counter 74
O=C1CCNc2ccc(-c3ccccc3)cc21	none
CCN(CC)S(=O)(=O)c1ccc(OC(C)C)c(NC(=O)C2=COCCO2)c1	none (no result: FLuc stim CS, FLuc inh counter, PPC-1+TRAIL kill)
O=C1CCNc2cc3ccccc3cc21	PPC-1+TRAIL kill 52.4
COc1ccc(C(C(=O)NC2CCCCC2)N(C(=O)CCl)c2cccc(Cl)c2)cc1 (configuration not stated)	TRAIL sens C8 96, PPC-1+TRAIL kill 59
CN1CCc2nc(NC(=O)c3cccc(S(=O)(=O)N4CCc5ccccc54)c3)sc2C1	none
COc1cccc(C(=O)Nc2nc3c(s2)CN(C)CC3)c1	FLuc inh counter 56
